Screening data (PubChem)
Most compounds without a hit are left out; they make up all but 2.2% or so of the library.
SUMO1-SIM PPI: modulators of human SUMO1-mediated protein-protein interactions | P63165 | SUMO1 binding to a labelled peptide, TR-FRET, 1 h | inhibition, % at 20 µM | 360,000 tested, 0.33% active | AID 602429; in the data active = inhibition above about 37%
GRK2 aptamer HTS: inhibitors of human GRK2 displacing RNA aptamer; P25098; bead flow cytometry, FAM-aptamer displacement from GRK2; inhibition of aptamer binding, % at 10 µM; 330,000 tested, 0.59% active;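 active = inhibition of aptamer binding above 40%, roughly 3 SD of noise, on plates passing a quality check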;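 note: median bead fluorescence of bound FAM aptamer so fluorescent compounds give negative values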
Scp1 inh: blocks human Scp-1 phosphatase activity; AID 493091; 340,000 tested, 0.88% active; inhibition, % at 20 µM; Q9GZU7; Recombinant Scp1, phosphopeptide, malachite green phosphate absorbance;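 active = inhibition above about 50% at 20 µM, limit read from the data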;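 note: plate controls were DMSO wells with enzyme for no effect and wells lacking enzyme for full effect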
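Test system – truncated SCP-1 phosphatase (76-261aa) · Reagent – Phosphorylated 17-residue peptide substrate · Incubation – 45 min room-temperature reaction, 5 min colour, 30 min stabiliser · Detection – colorimetric phosphate reagent with accelerator and stabiliser, absorbance at 630 nm · Measure – % inhibition at 20 µM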
STEP inh: inhibitors of human striatal-enriched phosphatase STEP | P54829 | recombinant STEP, OMFP fluorogenic substrate, fluorescence | inhibition, % at 20 µM | 360,000 tested, 0.25% active | AID 588621;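 active = inhibition at 20 µM, scaled per plate between control wells, above about 37%, limit read from the data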;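 note: 0% = DMSO with enzyme and substrate and 100% = substrate only without enzyme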
Target sequence (P54829 whole entry, looked up): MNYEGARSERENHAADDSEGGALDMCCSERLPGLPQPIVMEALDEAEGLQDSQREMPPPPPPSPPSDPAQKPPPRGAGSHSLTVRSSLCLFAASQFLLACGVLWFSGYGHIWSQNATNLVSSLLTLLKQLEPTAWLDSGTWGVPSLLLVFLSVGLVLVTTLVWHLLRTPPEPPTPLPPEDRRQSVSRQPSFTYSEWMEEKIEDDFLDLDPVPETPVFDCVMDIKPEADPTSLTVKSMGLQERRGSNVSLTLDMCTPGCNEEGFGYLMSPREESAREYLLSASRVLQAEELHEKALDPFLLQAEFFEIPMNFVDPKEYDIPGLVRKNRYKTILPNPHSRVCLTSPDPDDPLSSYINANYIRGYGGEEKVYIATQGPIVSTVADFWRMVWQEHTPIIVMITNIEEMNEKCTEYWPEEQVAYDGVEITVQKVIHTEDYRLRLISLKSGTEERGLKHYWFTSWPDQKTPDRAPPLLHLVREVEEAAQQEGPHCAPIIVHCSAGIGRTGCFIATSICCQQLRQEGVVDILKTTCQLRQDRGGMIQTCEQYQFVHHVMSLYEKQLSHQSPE
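Material: STEP (striatal-enriched tyrosine phosphatase) enzyme, cell-free | Medium: 50 mM Bis-Tris pH 6.0 with 2.5 mM DTT and 0.005% Tween 20 | Read-out: Percent inhibition scaled to no-enzyme and uninhibited-enzyme controls, plate-pattern corrected | Signal: Fluorescence read at 480 nm ex / 540 nm em | Times: 20 min reaction, room temperature, in the dark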
LMPTP inh: blocks human LMPTP phosphatase | P24666 | recombinant LMPTP-A, OMFP fluorogenic substrate, fluorescence intensity | inhibition, % at 20 µM | 360,000 tested, 0.22% active;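 active = compounds that cut the enzyme signal by at least half of the control window in the single-dose screen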;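 note: plate controls were DMSO wells with enzyme plus substrate for no effect and substrate without enzyme for full effect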
Target sequence (P24666 whole entry, looked up): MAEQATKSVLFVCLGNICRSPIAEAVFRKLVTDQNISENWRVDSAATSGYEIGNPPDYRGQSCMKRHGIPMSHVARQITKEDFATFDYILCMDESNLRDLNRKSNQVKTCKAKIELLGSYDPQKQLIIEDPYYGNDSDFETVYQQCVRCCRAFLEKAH
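Test system – LMPTP-A enzyme · Amount – LMPTP-A at 0.625 nM final in the reaction · Buffer or medium – Bis-Tris pH 6.0, DTT, detergent · Reagent – OMFP 400 µM · Doses – single 20 µM dose · Schedule – reaction 50 min, room temperature, dark · Detection – fluorescence intensity of OMFP turnover product · Evaluation – percent inhibition versus substrate-only and uninhibited controls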
DNMT1 inh: DNMT1 (human) enzyme inhibition. inhibition (reported as % activation of signal), % at 10 µM. P26358. 360,000 tested, 0.83% active. DNMT1 molecular beacon, Hinp1I cleavage, fluorescence; in the data active = inhibition above about 50%
Scp-1 conf: Scp-1 (human) inhibition, single-dose confirmed; inhibition, % at 20 µM; AID 540281; recombinant SCP-1 catalytic domain, phosphate release, malachite green absorbance; 2,500 tested, 61% active; shares compounds with Scp1 inh;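 note: plate controls were DMSO with enzyme for no effect and buffer wells lacking enzyme for full effect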
MG interference: counter-screen for Scp-1 inhibitors: colorimetric interference; 2,500 tested, under 10 active; shares compounds with Scp1 inh; apparent inhibition (interference), % at 20 µM; Colorimetric interference counterscreen, malachite green absorbance 630 nm;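 note: compounds added after enzyme reaction finished so only phosphate colour detection is probed; plate controls were DMSO wells with completed Scp-1 reaction for no effect and substrate wells lacking enzyme for full effect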
Scp1 DSF: validation of human Scp-1 inhibitors by thermal shift binding | shares compounds with Scp1 inh | Recombinant SCP1, Sypro Orange thermal shift Tm | thermal shift relative to vanadate control, % at 40 µM | 1,500 tested, 25% active | AID 540329;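 active = substances whose mean melting-temperature shift, as a percentage of the reference inhibitor's shift, reaches about 5.3%, limit read from the data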;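 note: 0% = Tm of DMSO wells and 100% = Tm with sodium orthovanadate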
Active calls of the source: *; . = not tested or not shown; ! = not confirmed by another sample.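 Rule for the calls, unless noted: active = inhibition of at least 30% at 20 µM; inactive = the rest.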

SMILES	SUMO1-SIM PPI	GRK2 aptamer HTS	Scp1 inh	STEP inh	LMPTP inh	DNMT1 inh	Scp-1 conf	MG interference	Scp1 DSF
COc1cc(NC(=O)c2ccc(-c3ccc(F)c(F)c3)c3ccoc23)cc(OC)c1OC	-8	.	.	2	2	-2	.	.	.
CCOc1ccc(CNC(=O)CN2C(=O)CSc3ccc(S(=O)(=O)N4CCOCC4)cc32)cc1	0	.	.	-3	-1	6	.	.	.
COc1cc(C(c2c(C(=O)O)[nH]c3ccccc23)c2c(C(=O)O)[nH]c3ccccc23)ccc1OCc1ccccc1	15	3	-8	-6	3	-1	.	.	.
CCOC(=O)C(=Cc1ccc(N(C)C)cc1)C(=O)c1ccccc1	5	.	.	0	2	2	.	.	.
C[n+]1ccccc1Nc1cc([N+](=O)[O-])ccc1N	-11	0	69*	0	0	0	87*	-16	0
O=[N+]([O-])c1ccc2nc(-c3ccccc3)n(OCc3ccc(Cl)cc3)c2c1	1	4	59*	6	4	14	51*	-5	6.2*
Cc1c(C(=O)O)sc2nc3n(c(=O)c12)CCC3	2	6	64*	7	0	23	55*	-5	3
Cc1ccc(C(=O)C2=C(O)C(=O)N(Cc3ccco3)C2c2cccc(Br)c2)o1 (stereo not drawn)	-2	4	-4	3	22	0	.	.	.
Cc1ccc(F)c(S(=O)(=O)NC(=O)C2(C)CCN2C(=O)Cc2cccs2)c1 (stereo not drawn)	2	.	.	-2	-1	1	.	.	.
O=C(COc1ccc(Cl)cc1)NNC(=O)c1ccc(=O)[nH]c1	-3	0	59*	2	0	1	26	6	.
COc1ccc2nc3cc(Cl)ccc3c(Nc3cc(C(C)C)c(O)cc3C)c2c1	3	0	-3	13	5	-4	.	.	.
Cc1ccc(N2CCN(C(=O)C(=O)c3ccc4c(c3)OCO4)CC2)cc1	-8	.	.	.	-1	.	.	.	.
COc1ccc(NC(=S)N(CCCN2CCOCC2)C(C)c2cc3ccccc3o2)cc1 (stereo not drawn)	-1	1	64*	3	-3	-1	-12	-9	.
COc1cccc(CNC(=O)c2cc3c(c(-c4cccc(-c5cccc(C#N)c5)c4)n2)[C@H](CCO)N(S(=O)C(C)(C)C)C3)c1 (stereo partly drawn)	8	.	.	1	3	-23	.	.	.
COc1cc(C2Nc3cccc4cccc(c34)N2)ccc1OC(C)=O	16	0	0	14	10	-9	.	.	.
O=c1nc2cccc3c2=c(/c1=C(\O)c1ccccc1)c1ccccc1c3=O	5	9	72*	4	8	38	58*	-20	3
N#Cc1ccsc1NC(=O)COC(=O)CCS(=O)(=O)c1ccccc1	18	1	50*	-1	12	17	69*	-10	5.7*
COc1ccc(N2CCN(C(=O)c3ccc(Cl)c(S(=O)(=O)N4CCCC4)c3)CC2)cc1	-1	4	0	-1	0	-4	.	.	.
O=C(CCc1nc2ccccc2c(=O)[nH]1)Nc1ccc(F)cc1	3	3	0	-4	-1	5	.	.	.
CCCCN(C(=O)c1cnccn1)c1c(N)n(CCC)c(=O)[nH]c1=O	-1	1	99*	1	1	-3	-7	-7	.
Cc1cc(CNC(=O)CC2C(=O)NCCN2Cc2ccccc2)nn1C (stereo not drawn)	-2	0	-3	0	-2	-1	.	.	.
CC(C)CCN1CC(C(=O)NCCC2=CCCCC2)CC1=O (stereo not drawn)	3	0	0	-2	-1	3	-21	-19	.
O=C(O)CNC(=O)CC1S/C(=N/N=C2/NC(=O)CS2)NC1=O (stereo not drawn)	14	0	72*	1	0	2	69*	-2	-13
CCOc1ccc(NC(=O)C2CCCN2C(=O)Oc2ccccc2)cc1 (stereo not drawn)	3	0	54*	-1	-1	1	20	-8	.
O=C(CCCCCCCC(=O)NNC(=O)Nc1ccccc1)NNC(=O)Nc1ccccc1	0	0	73*	6	16	0	65*	-16	-15
SMILES	SUMO1-SIM PPI	GRK2 aptamer HTS	Scp1 inh	STEP inh	LMPTP inh	DNMT1 inh	Scp-1 conf	MG interference	Scp1 DSF
O=C(NCc1ccc2c(c1)OCO2)c1ccc(COc2cc(Cl)ccc2Cl)o1	0	0	-9	-2	6	-7	.	.	.
N#CCC(=O)Nc1ccc(C(=O)OCC(=O)Nc2ccc3ccccc3c2)cc1	12	7	52*	3	12	-23	57*	-15	25*
CCOC(=O)CCCN(c1[nH]c(C)c(C)c1C#N)S(=O)(=O)c1ccc(C)cc1	2	.	.	-2	-1	-3	.	.	.
COC(=O)C1CCN(C(=O)COC(=O)CNS(=O)(=O)c2ccc(SC)c([N+](=O)[O-])c2)CC1	-30	12	74*	11	6	24	43*	-21	-15
CC(=O)Nc1cccc(C(=O)NN2C(=O)NC3(CCC(C)CC3)C2=O)c1 (stereo not drawn)	-9	.	.	-3	-1	-2	.	.	.
CC(=O)c1ccc(NC(=O)C2CCN(S(=O)(=O)c3cccc4cccnc34)CC2)cc1	0	0	63*	3	0	4	-17	-16	.
CC(c1ccccc1)N1CCC(CNC(=S)Nc2cccc(Cl)c2)C1 (stereo not drawn)	2	4	-5	4	1	-2	.	.	.
CCN(c1ccccc1)S(=O)(=O)c1ccc(C(=O)N2CCN(c3ccccc3F)CC2)cc1	5	.	.	4	1	0	.	.	.
Cc1ccc(-c2cc3nc(-c4ccccc4)cc(NCCCO)n3n2)cc1	11	.	.	0	3	-7	.	.	.
O=C(NC(Cc1c[nH]c2ccccc12)C(=O)O)OCC1c2ccccc2-c2ccccc21 (stereo not drawn)	8	.	.	10	1	-2	.	.	.
CC[N+]1(C)CC2CCC(C)(C1)C2(C)C (stereo not drawn)	0	.	56*	2	-2	-1	39*	-11	-29
O=C(N/N=C/c1ccc([N+](=O)[O-])o1)c1cc(-c2ccncc2)nc2ccccc12	-10	3	29	0	3	7	.	.	.
C[N+]1(CCCCSc2ccc(O)cc2)CCCCC1	-2	0	98*	2	-1	12	83*	-15	-13
CCN(CC)S(=O)(=O)c1cc(NC(=O)C2CC(=O)N(Cc3ccccc3)C2)ccc1Cl (stereo not drawn)	-22	0	-13	5	-7	-4	-22	-17	.
Clc1ccc(C=NN2CCCCCC2)c(Cl)c1	2	.	67*	-1	1	3	-14	-19	.
